Here are results for three molecules from ChEMBL document CHEMBL4145471, “New 1,5 and 2,5-disubstituted tetrazoles-dependent activity towards surface barrier of Candida albicans” (Eur J Med Chem, 2018).

Activity calls are given as the source filed them. The rule behind the calls is not given here. Where only a bound is given, the exact number is not on record here.

Test [1] deals with Candida albicans. The experiment in a line: Antifungal activity against Candida albicans ATCC 90028 after 72 hrs in presence of ergosterol by M27-A3 microdilution method. The test is classed as functional. The note with it: ATCC 90028, 72 h. In outline: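 Ergosterol-modified M27-A3 assay. Compounds at 512-1 µg/mL serially diluted in RPMI; the 10^3 CFU/mL inoculum is made in RPMI with ergosterol (dissolved in 10% DMSO/1% Tween 80, heated), giving 400 µg/mL ergosterol in the wells. Itraconazole and amphotericin B serve as controls. Plates at 35°C, read after 72 h. MIC is the lowest concentration without visible growth; triplicate on three days, geometric means.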
On the technique in general: In broth dilution the organism is exposed to a series of concentrations in liquid medium.

Test [2] concerns Candida albicans. The experiment in a line: Antifungal activity against Candida albicans ATCC 90028 assessed as reduction in cell adherence to human Caco2 cells at 256 ug/ml preincubated for 2 hrs followed by compound washout and resuspended in RPMI medium measured after 18 hrs by colony counting assay relative to control. Set-up: scale not given: the % may be the effect or the level left. The class given is functional. In outline:
(§1)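 Yeasts grown 18 h in YEPD at 30°C, then exposed at 10^4/mL to compound in RPMI for 2 h at 35°C with shaking. Washed twice in PBS, resuspended in RPMI and added to Caco-2 monolayers (18 h culture in EMEM/10% FCS) for 2 h at 37°C, 5% CO2. Non-adherent cells rinsed off, Caco-2 lysed with water, and adherent yeasts counted as colonies on Sabouraud agar after 18 h at 30°C. Expressed as % of cells added versus untreated; three experiments.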

For test [3], the system named is Candida albicans. The experiment in a line: Antifungal activity against Candida albicans ATCC 90028 assessed as reduction in cell adherence to human Caco2 cells at 0.0313 ug/ml preincubated for 2 hrs followed by compound washout and resuspended in RPMI medium measured after 18 hrs by colony counting assay relative to control. Set-up: scale not given: the % may be the effect or the level left. The class given is functional. In outline:
as §1

The test system of test [4] is Candida albicans. The test is described as follows: Antifungal activity against Candida albicans ATCC 90028 infected in Galleria mellonella larvae assessed as increase in larvae survival at 16 ug/ml preincubated for 30 to 60 mins followed by fungal infection and measured every 24 hrs for 2 days. The test is classed as functional, organism-based. In outline:
(§2)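 G. mellonella larvae (195±17 mg, ethanol-disinfected) were given 10 µL C. albicans suspension into the last right proleg. A single 10 µL dose at 16 µg/mL in RPMI (diluted from 1600 µg/mL stock) went into the last left proleg, either 30 min or 1 h after infection or 1 h or 30 min before it. Survival was checked every 24 h for 2 days. Untreated infected larvae and PBS-injected larvae served as controls; ≥3 independent experiments, mean±SEM.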

Test [5] concerns Candida albicans. The test is described as follows: Antifungal activity against Candida albicans ATCC 90028 infected in Galleria mellonella larvae assessed as survival at 16 ug/ml treated for 30 to 60 mins post infection. The class given is functional. Put shortly: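 Larvae (195±17 mg, ethanol-disinfected) injected with 10 µL C. albicans suspension into last right proleg; single 10 µL dose (16 µg/mL in RPMI, diluted from 1600 µg/mL stock) into last left proleg 30 min or 1 h later. Controls: infected untreated and PBS-injected. Survival monitored every 24 h for 2 days; health index scored. At least three independent experiments.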

For test [6], the system named is Candida albicans. The test is described as follows: Antifungal activity against Candida albicans ATCC 90028 infected in Galleria mellonella larvae assessed as survival at 16 ug/ml treated for 30 to 60 mins post infection and measured after 48 hrs. The class given is functional, organism-based. In outline: as §2
In test [7] the test system is Candida albicans. The test is described as follows: Antifungal activity against Candida albicans ATCC 90028 infected in Galleria mellonella larvae assessed as increase in health score at 16 ug/ml treated for 60 mins post infection measured after 18 hrs. The class given is functional, organism-based.
Test [8] relates to Candida albicans. The test is described as follows: Antifungal activity against Candida albicans ATCC 90028 infected in Galleria mellonella larvae assessed as increase in health score at 16 ug/ml treated for 60 mins post infection measured after 48 hrs. The class given is functional, organism-based. In outline: (§3)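 Larvae (195±17 mg, ethanol-disinfected) were injected with 10 µL C. albicans into the last right proleg. Compound at 16 µg/mL in RPMI (10 µL) went into the last left proleg 30 min or 1 h after infection, or 1 h or 30 min before it. A health index was scored from mobility, cocoon formation, melanization and survival, with monitoring every 24 h for 2 days. Controls were infected and PBS-injected larvae.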

Test [9] deals with Candida albicans. The experiment in a line: Antifungal activity against Candida albicans ATCC 90028 infected in Galleria mellonella larvae assessed as increase in larvae health score at 16 ug/ml treated for 30 mins post infection and measured after 18 to 48 hrs. The class given is functional, organism-based. Put shortly: as §3
Test [10] deals with Candida albicans. The test is described as follows: Antifungal activity against Candida albicans ATCC 90028 infected in Galleria mellonella larvae assessed as increase in larvae health score at 16 ug/ml preincubated for 30 mins followed by fungal infection and measured after 18 to 48 hrs. The class given is functional, organism-based. In outline: as §3
Test [11] relates to Candida albicans. The experiment in a line: Induction of necrosis in Candida albicans ATCC 90028 biofilms at 256 ug/ml after 18 hrs by propidium iodide/acridine orange staining based confocal laser scanning microscopic analysis. The test is classed as functional, organism-based. In outline: (§4)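 Caco-2-free model: the TR146 epithelial layer, 21 days post-seeding on filter inserts, was inoculated with 1.0–1.2×10^5/mL log-phase ATCC 90028 yeast. Biofilms were treated at 256, 16 or 0.0313 µg/mL for 18–48 h at 37°C in 5% CO2 and washed with PBS. Unfixed cells were stained with propidium iodide (5 µg/mL) and acridine orange, then imaged by confocal laser scanning microscopy.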

For test [12], the system named is Candida albicans. The test is described as follows: Induction of late apoptosis in Candida albicans ATCC 90028 biofilms assessed as formation of condense chromatin at 16 ug/ml after 18 hrs by propidium iodide/acridine orange staining based confocal laser scanning microscopic analysis. The test is classed as functional, organism-based. Put shortly: as §4
Test [13] has as its system Candida albicans. The experiment in a line: Induction of apoptosis in Candida albicans ATCC 90028 biofilms assessed as detection of DNA ladder at 256 ug/ml after 10 mins by […]. The test is classed as functional, organism-based.
The subject of test [14] is Candida albicans. The test is described as follows: Induction of early apoptosis in Candida albicans ATCC 90028 biofilms assessed as chromatin condensation at 0.03 ug/ml after 18 hrs by propidium iodide/acridine orange staining based confocal laser scanning microscopic analysis. The class given is functional, organism-based. In outline:
as §4

Test [15] concerns Candida albicans. The experiment in a line: Induction of necrosis in Candida albicans ATCC 90028 biofilms assessed as loss of cell membrane integrity at 0.03 ug/ml after 18 hrs by propidium iodide/acridine orange staining based confocal laser scanning microscopic analysis. The test is classed as functional, organism-based. In outline: as §4
Test [16] deals with Candida albicans. The test is described as follows: Ratio of MIC for Candida albicans ATCC 90028 in absence of ergosterol to MIC for Candida albicans ATCC 90028 in presence of ergosterol. The test is classed as functional. In outline:
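MICs per modified M27-A3 in RPMI with or without ergosterol (final 400 µg/mL, dissolved in 10% DMSO/1% Tween 80 with heating). Inoculum 10³ CFU/mL; tetrazoles and itraconazole tested at 512–1 µg/mL, amphotericin B at 125–0.24 µg/mL. Plates were incubated at 35°C and read at 72 h; MIC was the lowest concentration with no visible growth. Run in triplicate on three days, geometric means.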

In test [17] the test system is Candida albicans. The test is described as follows: Synergistic antifungal activity against Candida albicans ATCC 90028 at 80 ug/ml after 48 hrs in presence of fluconazol by checkerboard assay. The test is classed as functional.

Usually MIC stands for the lowest concentration found to suppress growth. Take `CCOC(=O)CCn1nnc(-c2ccccc2)n1`: the minimal inhibitory concentration (MIC) in the test with Candida albicans [1] came out at 64 µg/mL. The Activity with Candida albicans [2] amounted to 59.12%; in the test on Candida albicans [3] it was 63.41%. Also, the result in the test on Candida albicans [4], with Candida albicans [7], in the test on Candida albicans [9], with Candida albicans [10], in the test with Candida albicans [11] and with Candida albicans [12] was Active. Also, the result with Candida albicans [14] and in the test on Candida albicans [15] was Active. Also, in the test with Candida albicans [5], the Survival result is on record as “<=18 hr”. For the same molecule, the outcome with Candida albicans [6], with Candida albicans [8] and in the test with Candida albicans [13] was inactive.
As to `ClCCCn1nnnc1-c1ccccc1Cl`, in the test with Candida albicans [16], the Ratio was found to be 2.
As for `Cc1ccc(-c2nnn(CCCN3CCOCC3)n2)cc1`, the “fractional inhibitory concentration index (FICI)” value with Candida albicans [17] is given as over 1.
